Data taken from ChEMBL document CHEMBL2057186, “Application of the bicyclo[1.1.1]pentane motif as a nonclassical phenyl ring bioisostere in the design of a potent and orally active γ-secretase inhibitor” (J Med Chem, 2012).
≈ marks a conversion by molar mass, not a printed value.

Key:
[1] = Fraction unbound in 129/sve mouse brain at 30 mg/kg, po administered as single dose; assay type: ADME, organism-based; set-up: dose 30 mg/kg, route oral
Cytochrome P450 2D6 = Cytochrome P450 2D6 (Homo sapiens, UniProt P10635); assay: Inhibition of CYP2D6 in human liver microsomes using dextromethorphan as substrate; assay type: ADME, Microsome
Cytochrome P450 2D6, sequence (P10635 whole entry): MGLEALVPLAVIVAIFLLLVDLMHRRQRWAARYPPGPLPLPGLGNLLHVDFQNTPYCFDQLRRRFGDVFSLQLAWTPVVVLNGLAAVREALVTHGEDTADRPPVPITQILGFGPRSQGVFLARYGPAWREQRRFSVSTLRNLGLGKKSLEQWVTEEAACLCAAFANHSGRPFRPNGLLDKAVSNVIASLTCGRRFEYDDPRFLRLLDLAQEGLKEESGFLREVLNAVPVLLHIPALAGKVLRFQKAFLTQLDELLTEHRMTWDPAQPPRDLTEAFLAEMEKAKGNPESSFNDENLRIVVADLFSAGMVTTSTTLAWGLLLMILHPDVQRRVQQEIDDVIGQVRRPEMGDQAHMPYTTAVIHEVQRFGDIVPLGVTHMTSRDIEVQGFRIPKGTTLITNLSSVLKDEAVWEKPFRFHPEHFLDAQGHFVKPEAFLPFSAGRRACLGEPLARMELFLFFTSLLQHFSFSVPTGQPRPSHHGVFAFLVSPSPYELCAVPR

[2] = Kinetic solubility of the solubility of the compound at pH 6.5; assay type: physicochemical; details: buffer, read-out: Kinetic_solubility
Procedure, shortened: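 Kinetic solubility was measured in aqueous buffer at pH 6.5.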

Mus musculus = assay: Antialzheimer activity in 129/sve mouse assessed as reduction in amyloid beta40 level in plasma at 30 mg/kg, po administered as single dose measured at 1 hr by ELISA relative to vehicle treated control; assay type: functional; set-up: scale not given: the % may be the effect or the level left
Procedure, shortened: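 Wild-type male 129/sve mice received a single oral dose in Phosal 50 PG/Tween 80 vehicle. Aβ40 was measured in brain, CSF and plasma and Aβ42 in brain over a time course. Levels are expressed as % of vehicle-treated animals. Values are mean ± SEM, n = 5 or 8 per time point.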

[3] = AUC (last) in 129/sve mouse plasma at 30 mg/kg, po administered as single dose by LC-MS/MS analysis; assay type: ADME, organism-based; set-up: dose 30 mg/kg, route oral, time 0 - last
Procedure, shortened: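 Wild-type male 129/sve mice received a single oral dose in 98% (v/v) Phosal 50 PG / 2% Tween 80. Drug was measured in plasma, brain and CSF. Study was nonserial, so AUC came from mean matrix concentrations at each time point. Values are mean ± SD (n = 4 or 5).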

Gamma-secretase = assay: Inhibition of gamma secretase-mediated amyloid beta42 production in human H4 cells expressing human wild-type APP
[4] = Apparent permeability from apical to basal side of dog RRCK cells; assay type: ADME, cell-based, Canis lupus familiaris, MDCKII-LE; details: MDCK
Procedure, shortened: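 Absorptive (A to B) permeability was measured in RRCK cells, a Madin–Darby canine kidney subline isolated for low transporter activity. It estimates intrinsic passive permeability.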

[5] = Tmax in 129/sve mouse brain at 30 mg/kg, po administered as single dose by LC-MS/MS analysis; assay type: ADME, organism-based; set-up: dose 30 mg/kg, route oral
Procedure, shortened: (§1)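 Single-dose oral PK in wild-type male 129/sve mice. Formulation was 98% (v/v) Phosal 50 PG with 2% Tween 80. Compound was measured in plasma, brain and CSF. Values are means ± standard deviations (n = 4 or 5).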

Homo sapiens = species: Homo sapiens; assay: Selectivity for human gamma-seretase over notch signalling protein
[6] = Ratio of unbound fraction in brain to unbound fraction in plasma in 129/sve mouse at 30 mg/kg, po administered as single dose by LC-MS/MS analysis; assay type: ADME, organism-based; set-up: dose 30 mg/kg, route oral; details: in vivo
Procedure, shortened: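 Single oral dose of 30 mg/kg in wild-type male 129/sve mice, formulated in 98% (v/v) Phosal 50 PG with 2% Tween 80. Brain, CSF and plasma were sampled nonserially over time, and AUC was taken from mean matrix concentrations. Brain availability = (f_u,brain × [brain]) / (f_u,plasma × [plasma]), with n = 4–5 per group.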

[7] = Cmax in 129/sve mouse cerebrospinal fluid at 30 mg/kg, po administered as single dose by LC-MS/MS analysis; assay type: ADME, organism-based; set-up: dose 30 mg/kg, route oral; procedure, shortened: as §1
[8] = Half life in Sprague-Dawley rat at 1 mg/kg, iv; assay type: ADME, organism-based; set-up: dose 1 mg/kg, route intravenous; details: in vivo
Procedure, shortened: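 Female rats were dosed once, 1 mg/kg iv (2 mL/kg, 0.5 mg/mL) or 5 mg/kg po (10 mL/kg, 0.5 mg/mL). Vehicle was 40% (w/v) hydroxypropyl-β-cyclodextrin. Plasma was sampled to 24 h. Values are means ± SEM (n = 3).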

[9] = AUC (0 to 24 hrs) in Sprague-Dawley rat at 1 mg/kg, iv; assay type: ADME, organism-based; set-up: time < 24 hr, dose 1 mg/kg, route intravenous; details: plasma
Procedure, shortened: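 Single-dose PK in female rats; iv at 1 mg/kg (2 mL/kg, 0.5 mg/mL) and po at 5 mg/kg (10 mL/kg, 0.5 mg/mL), both formulated in 40% (w/v) hydroxypropyl-β-cyclodextrin.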

NC(=O)[C@@H](CCC(F)(F)F)N(CC12CC(c3ncon3)(C1)C2)S(=O)(=O)c1ccc(Cl)cc1
fraction unbound [1]: 0.026
inhibition (INH) (Cytochrome P450 2D6): Not Active
solubility kinetic [2]: 216 µM (≈ 106 µg/mL)
Activity (Mus musculus): 59%
AUC(0-t) [3]: 14.3 µM·h
IC50 (Gamma-secretase): 0.178 nM
Papp A→B [4]: 19.3 ×10⁻⁶ cm/s
Tmax [5]: 1 h
Selectivity Index (Homo sapiens): 178
Ratio [6]: 0.62
Cmax [7]: 53 nM
half-life [8]: 2.18 h
AUC(0-t) at 24 h [9]: 2.54 µM·h
